This is an account of results in PubChem BioAssay.

A short description of assay [1]: SK-BR-3 cell growth inhibitors, pilot screen, 24 h, human (AID 572;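 active = viability at or below 10% of carrier control in both of two separate runs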;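 also: compound exposure lasted between 18 and 24 h rather than exactly 24 h; 100% = carrier-treated control wells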). As to conditions: SK-BR-3 viability, CellTiter-Glo luminescence, at 10 µM, stronger effect = lower value.
The nature of assay [2]: HUVEC growth inhibition – cell-based, human, primary screen (AID 575;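 active = viability at or below 30% in both replicate assays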;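 also: 100% = median of untreated cell wells with 0.1% DMSO on each plate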). The note with it: HUVEC proliferation, CellTiter-Glo luminescence, 72 h; at 10 µM; stronger effect = lower value. An outline of the steps: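 Timing: 72 h treatment at 37 °C; material: HUVEC primary cells; technique: CellTiter-Glo luminescence measuring cellular ATP; controls: vehicle and MePR control wells; measure: percent of median DMSO-control luminescence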

Assay [3] in a line: growth inhibitors of H69AR lung tumor, primary screen, human, duplicate replicates (AID 580;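 active = viability at or under a set limit in both replicates, limit being median viability minus 3 SD, cut at about 48% in these data, passing the limit was not always enough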;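 also: 100% = mean luminescence of untreated wells and 0% = no signal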). The note with it: H69AR lung tumor cells viability, ATP luminescence, 72 h; at 10 µM; stronger effect = lower value.
The nature of assay [4]: reversal of MRP1-mediated doxorubicin resistance, pilot screen, H69AR cells, doxorubicin co-treatment (AID 601;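 active = viability loss from added drug above about 55%, and viability with drug at most 40%, in both replicates, limit read from the data, passing the limit was not always enough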). The note with it: CellTiter-Glo, 72 h, at 10 µM; for differential viability (reversal): stronger effect = higher value.
A short description of assay [5]: 384-well plate pilot, post-Golgi transport modulator project, inhibition of yeast transport mutant growth (AID 636; in the data active = inhibition above about 31%). The note with it: absorbance 615 nm, about 18 h, stronger effect = higher value.
A short description of assay [6]: growth suppression of yeast trafficking mutant, preliminary HTS, modulators of trafficking downstream of Golgi apparatus project, 1536-format plate, OD 615 nm (AID 637). The note with it: yeast transport mutant growth, absorbance 615 nm, 18 h; stronger effect = higher value.
Setting [7] is: H69AR cells + 2 uM doxorubicin, measured here: viability with 2 uM doxorubicin, stronger effect = lower value.
Where [8] appears, read: H69AR cells, compound alone cytotoxicity.

The source made the active and inactive calls. Rule as the data show it, unless noted: active = inhibition above about 30%; inactive = the rest.

As to `Clc1ccc(-n2nnnc2Sc2ncnc3sccc23)cc1`, the viability is 123% (inactive) in assay [1]; 5.51% (active) in assay [2]; 1.29% (active) in assay [3]; 1.56% in assay [4] (setting [7]); 1.29% in assay [4] (setting [8]). In assay [4] (H69AR cells + 2 uM doxorubicin), the differential viability (reversal) was -0.27% (inactive). The figures for the inhibition in assay [5] and in assay [6] were 20.6% (inactive) and 65.5% (active), respectively.
Regarding `COc1cc2[nH]c3c(=O)n(CCN(C(C)C)C(C)C)cnc3c2cc1OC`, the viability in assay [1] is 95% (inactive); in assay [2], 99.1% (inactive); in assay [3], 83.5% (inactive); in assay [4] (setting [7]), 83.9%; in assay [4] (setting [8]), 83.5%. Moreover, in assay [4] (H69AR cells + 2 uM doxorubicin), the differential viability (reversal) was -0.365% (inactive). The inhibition in assay [5] was -6.89% (inactive); in assay [6] it was 4.91% (inactive).
`CCOC(=O)C(C(C)=O)c1nc(C)nc2c1nnn2Cc1ccccc1Cl` (centres undefined): the viability in assay [1] is 58% (inactive); in assay [2] it was 71.7% (inactive); in assay [3], 79.4% (inactive); in assay [4] (setting [7]), 89.1%; in assay [4] (setting [8]) it was 79.4%. The differential viability (reversal) in assay [4] (H69AR cells + 2 uM doxorubicin) is -9.73% (inactive). In addition, the inhibition in assay [5] was 1.08% (inactive); in assay [6], -2.18% (inactive).
In the case of `OC[C@H]1O[C@@H](n2cnc3c(NC4CCCC4)ncnc32)[C@H](O)[C@@H]1O`, the viability in assay [1] was 113% (inactive); in assay [2], 57.6% (inactive); in assay [3], 74.9% (inactive); in assay [4] (setting [7]), 93%; in assay [4] (setting [8]), 74.9%. For the same compound, the differential viability (reversal) in assay [4] (H69AR cells + 2 uM doxorubicin) is -18.2% (inactive). For the same compound, the values for the inhibition in assay [5] and in assay [6] were 0.52% (inactive) and -5% (inactive), respectively.
Regarding `CC(=O)NC(C)C(=O)OCc1ccc(Cl)cc1Cl` (centres undefined), the viability in assay [1] was 66% (inactive); in assay [2] it was 99.5% (inactive); in assay [3], 103% (inactive); in assay [4] (setting [7]), 95.2%; in assay [4] (setting [8]), 103%. For the same compound, the differential viability (reversal) in assay [4] (H69AR cells + 2 uM doxorubicin) is 7.35% (inactive). Also, the values for the inhibition in assay [5] and in assay [6] were -4.79% (inactive) and -1.27% (inactive), respectively.
On to `Cc1ccc(S(=O)(=O)C(C#N)c2nc3ccccc3nc2OC(C)C)cc1` (centres undefined), for which the viability in assay [1] is 101% (inactive); in assay [2] it was 91% (inactive); in assay [3], 105% (inactive); in assay [4] (setting [7]), 97.3%; in assay [4] (setting [8]), 105%. The differential viability (reversal) in assay [4] (H69AR cells + 2 uM doxorubicin) is 7.79% (inactive). Also, the inhibition in assay [5] is -4.13% (inactive); in assay [6] it was 4.55% (inactive).
Regarding `COc1ccccc1N1CCN(C(=O)CSc2nc3ncnc(N)c3[nH]2)CC1`, the viability in assay [1] was 110% (inactive); in assay [2], 96.6% (inactive); in assay [3], 92.8% (inactive); in assay [4] (setting [7]) it was 89.3%; in assay [4] (setting [8]), 92.8%. Besides, the differential viability (reversal) in assay [4] (H69AR cells + 2 uM doxorubicin) is 3.56% (inactive). The inhibition is -4.29% (inactive) in assay [5] and -1.31% (inactive) in assay [6].
`CC(C)(C)NS(=O)(=O)c1ccc(CCC(=O)O)cc1`: the viability in assay [1] is 100% (inactive); in assay [2], 105% (inactive); in assay [3], 94.8% (inactive); in assay [4] (setting [7]), 100%; in assay [4] (setting [8]), 94.8%. In addition, the differential viability (reversal) in assay [4] (H69AR cells + 2 uM doxorubicin) is -5.2% (inactive). Further, the values for the inhibition in assay [5] and in assay [6] were -3.42% (inactive) and -1.45% (inactive), respectively.
Regarding `CCC(=O)N(Cc1ccco1)c1nc(-c2cc(OC)ccc2OC)cs1`, the viability was 105% (inactive) in assay [1]; 42.8% (inactive) in assay [2]; 69.3% (inactive) in assay [3]; 70.2% in assay [4] (setting [7]); 69.3% in assay [4] (setting [8]). Also, in assay [4] (H69AR cells + 2 uM doxorubicin), the differential viability (reversal) is -0.87% (inactive). In addition, the inhibition in assay [5] was -2% (inactive); in assay [6], -2.91% (inactive).
As to `Cn1c(C(=O)OC(C(=O)NC2CCCC2)c2cccnc2)cc2sccc21` (centres undefined), the viability is 74% (inactive) in assay [1]; 110% (inactive) in assay [2]; 89.1% (inactive) in assay [3]; 92.6% in assay [4] (setting [7]); 89.1% in assay [4] (setting [8]). Besides, the differential viability (reversal) in assay [4] (H69AR cells + 2 uM doxorubicin) is -3.48% (inactive). The inhibition in assay [5] was -4.38% (inactive); in assay [6], 2.91% (inactive).
Consider `NCCCCCc1nnc(SC/C=C/c2ccccc2)o1`, for which the viability in assay [1] was 99% (inactive); in assay [2], 73.8% (inactive); in assay [3] it was 89.9% (inactive); in assay [4] (setting [7]) it was 86.9%; in assay [4] (setting [8]), 89.9%. Besides, in assay [4] (H69AR cells + 2 uM doxorubicin), the differential viability (reversal) was 3.04% (inactive). Moreover, the inhibition in assay [5] was -6.85% (inactive); in assay [6] it was 18.2% (inactive).
In the case of `COC(=O)c1cc(Br)c(=O)n(CCc2ccc(F)cc2)c1`, the viability was 78% (inactive) in assay [1]; 118% (inactive) in assay [2]; 100% (inactive) in assay [3]; 92% in assay [4] (setting [7]); 100% in assay [4] (setting [8]). In addition, in assay [4] (H69AR cells + 2 uM doxorubicin), the differential viability (reversal) was 8.46% (inactive). In addition, the inhibition was -5.27% (inactive) in assay [5] and 3.09% (inactive) in assay [6].
Turning to `COc1ccc(C)cc1-n1nnnc1SC/C(O)=C(\C#N)c1nc2ccccc2[nH]1`, the viability in assay [1] was 96% (inactive); in assay [2], 86.6% (inactive); in assay [3] it was 85.2% (inactive); in assay [4] (setting [7]) it was 98.4%; in assay [4] (setting [8]) it was 85.2%. Further, the differential viability (reversal) in assay [4] (H69AR cells + 2 uM doxorubicin) was -13.1% (inactive). The inhibition in assay [5] was -4.11% (inactive); in assay [6] it was 1.27% (inactive).
With `CC(C)(C)n1ncc2c(=O)n(CC(=O)NCc3ccccc3)cnc21`, the viability in assay [1] is 90% (inactive); in assay [2], 54.7% (inactive); in assay [3] it was 15.5% (active); in assay [4] (setting [7]) it was 63.9%; in assay [4] (setting [8]), 15.5%. The differential viability (reversal) in assay [4] (H69AR cells + 2 uM doxorubicin) is -48.5% (inactive). The inhibition was -1.2% (inactive) in assay [5] and -1.27% (inactive) in assay [6].
For `C(=N/n1c2ccccc2c2ccccc21)/c1ccco1`, the viability is 81% (inactive) in assay [1]; 77.9% (inactive) in assay [2]; 86.5% (inactive) in assay [3]; 89.6% in assay [4] (setting [7]); 86.5% in assay [4] (setting [8]). For the same compound, the differential viability (reversal) in assay [4] (H69AR cells + 2 uM doxorubicin) is -3.11% (inactive). The inhibition is -5.19% (inactive) in assay [5] and 0.49% (inactive) in assay [6].
`CCOc1cc(C(=O)N(C)Cc2cc3cc(OC)ccc3[nH]c2=O)cc(OCC)c1OCC`: the viability in assay [1] is 88% (inactive); in assay [2] it was 114% (inactive); in assay [3], 95.1% (inactive); in assay [4] (setting [7]), 96.2%; in assay [4] (setting [8]), 95.1%. Further, the differential viability (reversal) in assay [4] (H69AR cells + 2 uM doxorubicin) is -1.01% (inactive). The inhibition in assay [5] is -4.46% (inactive); in assay [6] it was 17.3% (inactive).
As to `CCOCC(O)CS(=O)Cc1ccccc1` (centres undefined), the viability in assay [1] was 111% (inactive); in assay [2] it was 113% (inactive); in assay [3], 98.5% (inactive); in assay [4] (setting [7]), 76.4%; in assay [4] (setting [8]), 98.5%. Further, the differential viability (reversal) in assay [4] (H69AR cells + 2 uM doxorubicin) was 22.1% (inactive). Further, the results for the inhibition in assay [5] and in assay [6] were -6.67% (inactive) and -4.55% (inactive), respectively.
Regarding `CCOc1ccc2c(c1)c1nnc(SCC(=O)N3CCC(C)CC3)nc1n2C`, the viability in assay [1] was 84% (inactive); in assay [2] it was 70.9% (inactive); in assay [3], 95.8% (inactive); in assay [4] (setting [7]), 87.3%; in assay [4] (setting [8]), 95.8%. Also, the differential viability (reversal) in assay [4] (H69AR cells + 2 uM doxorubicin) was 8.51% (inactive). Moreover, the inhibition in assay [5] was -3.78% (inactive); in assay [6] it was -1.45% (inactive).
